The results in this text go back to paper PMC11333997 (RSC Advances, 2024).

The term IC50 denotes the midpoint of a concentration-inhibition curve.

In assay [1] the test system is WI-38 normal human lung fibroblast cells. Briefly: MTT cytotoxicity on normal fibroblast cell line. Format: cell-based. The note with it: WI-38, read-out: IC50 WI-38.
For assay [2], the system named is HEPG-2 hepatocellular carcinoma cells. Briefly: MTT in vitro anti-tumor screening. The assay is classed as cell-based. Conditions: Homo sapiens, HepG2, read-out: IC50 HEPG-2.
Assay [3] has as its target VEGFR-2 (Homo sapiens, UniProt P35968). The experiment in a line: biochemical.
Assay [4] has as its system HEPG-2, HCT-116 and MCF-7 cell lines. Briefly: MTT anti-tumor screening, values over the cancer cell line panel. The assay is classed as cell-based. Conditions: Homo sapiens, read-out: IC50 range over the cancer cell lines.
Assay [5] has as its system HCT-116 cells. The experiment in a line: Flow cytometry cell cycle analysis. The assay is classed as cell-based, human. The method, boiled down:
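HCT-116 cells exposed to the test compound for 24 h, with DMSO as control. Cells were stained with propidium iodide, and DNA ploidy was analysed on a FACSCalibur flow cytometer. The percentage of cells in G0–G1, S and G2-M phases was reported.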
On the technique in general: A flow cytometer gives signals particle by particle.

Assay [6] addresses EGFR (Homo sapiens, UniProt P00533). Briefly: In vitro EGFR kinase inhibition assay. The assay is classed as biochemical.
Assay [7] concerns EGFR/VEGFR-2. Briefly: EGFR/VEGFR-2 enzyme inhibition, both kinases stated together. The assay is classed as biochemical. Conditions: compared with the tested analogues (4).
The test system of assay [8] is MCF-7 breast cancer cells. Briefly: MTT in vitro anti-tumor screening. The assay is classed as cell-based, human. The note with it: read-out: IC50 MCF-7, mean of three independent experiments ± SD.

SMILES strings stand for the structures.

Sequence of EGFR (P00533 25-1210): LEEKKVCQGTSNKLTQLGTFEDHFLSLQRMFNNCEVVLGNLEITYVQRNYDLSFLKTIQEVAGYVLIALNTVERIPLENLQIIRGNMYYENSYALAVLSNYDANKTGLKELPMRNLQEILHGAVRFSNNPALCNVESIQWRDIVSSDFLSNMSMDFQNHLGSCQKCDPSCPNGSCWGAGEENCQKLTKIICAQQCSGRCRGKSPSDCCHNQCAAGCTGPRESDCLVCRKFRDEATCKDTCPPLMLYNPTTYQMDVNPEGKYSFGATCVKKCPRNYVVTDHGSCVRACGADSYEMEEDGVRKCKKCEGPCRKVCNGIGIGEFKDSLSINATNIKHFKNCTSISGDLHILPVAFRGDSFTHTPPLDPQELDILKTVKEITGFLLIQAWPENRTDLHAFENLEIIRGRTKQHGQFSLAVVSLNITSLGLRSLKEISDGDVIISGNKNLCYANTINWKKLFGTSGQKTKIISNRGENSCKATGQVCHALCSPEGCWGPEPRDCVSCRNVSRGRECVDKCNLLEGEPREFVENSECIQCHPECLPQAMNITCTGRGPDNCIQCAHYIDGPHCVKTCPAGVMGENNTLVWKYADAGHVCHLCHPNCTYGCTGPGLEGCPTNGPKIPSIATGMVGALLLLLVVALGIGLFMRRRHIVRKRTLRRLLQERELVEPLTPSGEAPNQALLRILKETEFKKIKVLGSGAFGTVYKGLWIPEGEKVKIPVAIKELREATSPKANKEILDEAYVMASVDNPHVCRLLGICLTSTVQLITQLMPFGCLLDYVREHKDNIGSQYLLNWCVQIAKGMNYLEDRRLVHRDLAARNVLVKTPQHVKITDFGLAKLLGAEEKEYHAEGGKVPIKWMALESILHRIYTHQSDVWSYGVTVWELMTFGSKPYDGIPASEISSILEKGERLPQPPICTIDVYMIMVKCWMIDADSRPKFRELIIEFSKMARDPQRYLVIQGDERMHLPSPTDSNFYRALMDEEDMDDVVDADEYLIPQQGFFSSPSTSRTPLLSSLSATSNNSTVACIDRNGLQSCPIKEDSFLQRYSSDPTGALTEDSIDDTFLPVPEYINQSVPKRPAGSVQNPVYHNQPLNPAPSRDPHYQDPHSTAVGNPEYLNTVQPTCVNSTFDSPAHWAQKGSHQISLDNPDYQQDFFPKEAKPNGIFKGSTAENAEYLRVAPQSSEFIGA
Sequence of VEGFR-2 (P35968 20-1356): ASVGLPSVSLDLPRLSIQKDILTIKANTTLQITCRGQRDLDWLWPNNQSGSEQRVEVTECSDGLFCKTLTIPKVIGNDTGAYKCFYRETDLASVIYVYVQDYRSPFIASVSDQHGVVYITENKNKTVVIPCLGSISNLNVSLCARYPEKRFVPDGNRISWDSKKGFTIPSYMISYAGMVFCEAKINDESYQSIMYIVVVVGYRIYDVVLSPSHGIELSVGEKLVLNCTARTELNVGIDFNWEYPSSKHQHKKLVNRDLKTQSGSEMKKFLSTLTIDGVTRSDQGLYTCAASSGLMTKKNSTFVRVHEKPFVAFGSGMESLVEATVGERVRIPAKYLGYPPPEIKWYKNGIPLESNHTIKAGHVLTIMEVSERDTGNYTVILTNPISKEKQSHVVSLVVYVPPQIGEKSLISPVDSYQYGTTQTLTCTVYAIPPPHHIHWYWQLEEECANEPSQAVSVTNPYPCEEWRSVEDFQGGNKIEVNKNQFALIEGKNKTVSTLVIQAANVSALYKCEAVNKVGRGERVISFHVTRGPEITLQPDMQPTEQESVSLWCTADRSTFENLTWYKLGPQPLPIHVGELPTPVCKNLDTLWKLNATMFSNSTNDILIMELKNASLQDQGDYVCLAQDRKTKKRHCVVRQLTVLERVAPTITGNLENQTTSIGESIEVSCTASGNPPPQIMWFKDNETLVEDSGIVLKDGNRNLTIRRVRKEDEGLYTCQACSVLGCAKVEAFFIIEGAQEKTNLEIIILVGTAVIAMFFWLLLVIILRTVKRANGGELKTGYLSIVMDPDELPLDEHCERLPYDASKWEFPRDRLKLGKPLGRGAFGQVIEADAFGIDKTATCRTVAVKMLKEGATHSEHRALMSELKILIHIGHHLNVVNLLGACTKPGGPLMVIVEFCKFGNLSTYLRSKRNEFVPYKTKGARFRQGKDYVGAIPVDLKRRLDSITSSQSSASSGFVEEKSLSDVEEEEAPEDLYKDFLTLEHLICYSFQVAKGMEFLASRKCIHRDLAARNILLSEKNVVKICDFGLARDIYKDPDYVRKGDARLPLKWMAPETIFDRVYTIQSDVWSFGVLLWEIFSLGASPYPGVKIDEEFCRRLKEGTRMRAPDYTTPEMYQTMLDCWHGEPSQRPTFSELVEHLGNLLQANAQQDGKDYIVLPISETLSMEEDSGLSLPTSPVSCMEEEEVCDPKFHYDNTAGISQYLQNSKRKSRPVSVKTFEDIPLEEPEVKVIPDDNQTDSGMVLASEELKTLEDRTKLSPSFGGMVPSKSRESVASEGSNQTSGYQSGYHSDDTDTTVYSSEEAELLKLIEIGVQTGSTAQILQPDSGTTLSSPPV

As to `COc1ccc(NC(=O)NNC(=O)CSc2nc3ccccc3c(=O)n2-c2ccc(C)cc2)cc1` [Compound 8, N-(4-Methoxyphenyl)-2-(2-((4-oxo-3-(p-tolyl)-3,4-dihydroquinazolin-2-yl)thio)acetyl)hydrazinecarboxamide], the IC50 in assay [1] is 31.8 ± 2.2 µM; in assay [2], greater than 100 µM.
As for `COc1ccc(-n2c(SCC(=O)NNC(=O)NCc3ccccc3)nc3ccccc3c2=O)cc1` [Compound 27, N-Benzyl-2-(2-((3-(4-methoxyphenyl)-4-oxo-3,4-dihydroquinazolin-2-yl)thio)acetyl)hydrazinecarboxamide], the values for the IC50 in assay [1] and in assay [2] were greater than 100 µM and 87.3 ± 4.6 µM, respectively.
With `Cc1cccc(C)c1NC(=O)NNC(=O)CSc1nc2ccccc2c(=O)n1-c1ccc(Cl)cc1` [Compound 17, 2-(2-((3-(4-Chlorophenyl)-4-oxo-3,4-dihydroquinazolin-2-yl)thio)acetyl)-N-(2,6-dimethylphenyl)hydrazinecarboxamide], the IC50 in assay [1] was 89.4 ± 4.7 µM; in assay [2], 22.4 ± 1.5 µM.
The matching figures for `COc1ccc(-n2c(SCC(=O)NNC(=O)Nc3ccc(C)cc3)nc3ccccc3c2=O)cc1` [Compound 23, 2-(2-((3-(4-Methoxyphenyl)-4-oxo-3,4-dihydroquinazolin-2-yl)thio)acetyl)-N-(p-tolyl)hydrazinecarboxamide]: 63.9 ± 3.7 µM and 41.3 ± 2.4 µM.
Consider `Cc1ccc(NC(=O)NNC(=O)CSc2nc3ccccc3c(=O)n2-c2ccc(C)cc2)cc1` [Compound 7, 2-(2-((4-Oxo-3-(p-tolyl)-3,4-dihydroquinazolin-2-yl)thio)acetyl)-N-(p-tolyl)hydrazinecarboxamide], for which the IC50 in assay [1] was greater than 100 µM; in assay [2] it was 76.4 ± 4.3 µM.
In the case of `Cc1ccc(-n2c(SCC(=O)NNC(=O)Nc3ccc(Cl)cc3)nc3ccccc3c2=O)cc1` [Compound 6, N-(4-Chlorophenyl)-2-(2-((4-oxo-3-(p-tolyl)-3,4-dihydroquinazolin-2-yl)thio)acetyl)hydrazinecarboxamide], the IC50 was determined as 66.2 ± 3.9 µM in assay [1] and 14.2 ± 1.2 µM in assay [2].
Consider `COc1ccc(NC(=O)NNC(=O)CSc2nc3ccccc3c(=O)n2-c2ccc(Cl)cc2)cc1` [Compound 16, 2-(2-((3-(4-Chlorophenyl)-4-oxo-3,4-dihydroquinazolin-2-yl)thio)acetyl)-N-(4-methoxyphenyl)hydrazinecarboxamide], for which the IC50 in assay [1] was 17.8 ± 1.3 µM; in assay [2] it was 46.6 ± 2.6 µM.
On to `COc1ccc(NC(=O)NNC(=O)CSc2nc3ccccc3c(=O)n2-c2ccc(OC)cc2)cc1` [Compound 24, N-(4-Methoxyphenyl)-2-(2-((3-(4-methoxyphenyl)-4-oxo-3,4-dihydroquinazolin-2-yl)thio)acetyl)hydrazinecarboxamide], for which the results for the IC50 in assay [1] and in assay [2] were 71.4 ± 3.8 µM and greater than 100 µM, respectively.
`COc1ccc(-n2c(SCC(=O)NNC(=O)Nc3c(C)cccc3C)nc3ccccc3c2=O)cc1` [Compound 25, N-(2,6-Dimethylphenyl)-2-(2-((3-(4-methoxyphenyl)-4-oxo-3,4-dihydroquinazolin-2-yl)thio)acetyl)hydrazinecarboxamide]: the IC50 came to 56.4 ± 3.3 µM in assay [1] and 83.6 ± 4.5 µM in assay [2].
As for `Cc1ccc(-n2c(SCC(=O)NNC(=O)Nc3ccccc3)nc3ccccc3c2=O)cc1` [Compound 4, 2-(2-((4-Oxo-3-(p-tolyl)-3,4-dihydroquinazolin-2-yl)thio)acetyl)-N-phenylhydrazinecarboxamide], the IC50 in assay [1] was 45.6 ± 2.4 µM; in assay [2], 3.92 ± 0.2 µM; in assay [3], 0.054 ± 0.002 µM; in assay [4], 1.5 to 5.86 µM; in assay [6] it was 0.049 ± 0.002 µM. Moreover, the “Cell cycle distribution G2-M” value in assay [5] (at IC50 concentration, 24 h, control 19.54%) came out at 8.65%. Besides, in assay [5] (at IC50 concentration, 24 h, control 36.53%), the “Cell cycle distribution S” value stood at 36.18%. The “Cell cycle distribution G0–G1” value in assay [5] (at IC50 concentration, 24 h, control 43.93%) amounted to 55.17%. The “cell cycle arrest phase” value in assay [5] (flow cytometry) was “G1 phase”.
In the case of `Cc1ccc(-n2c(SCC(=O)NNC(=O)Nc3ccc(C(F)(F)F)cc3Cl)nc3ccccc3c2=O)cc1` [Compound 10, N-(2-Chloro-4-(trifluoromethyl)phenyl)-2-(2-((4-oxo-3-(p-tolyl)-3,4-dihydroquinazolin-2-yl)thio)acetyl)hydrazinecarboxamide], the IC50 in assay [1] is 86.9 ± 4.4 µM; in assay [2] it was 49.6 ± 2.7 µM.
Consider `COc1ccc(-n2c(SCC(=O)NNC(=O)Nc3ccc(Cl)cc3)nc3ccccc3c2=O)cc1` [Compound 22, N-(4-Chlorophenyl)-2-(2-((3-(4-methoxyphenyl)-4-oxo-3,4-dihydroquinazolin-2-yl)thio)acetyl)hydrazinecarboxamide], for which the IC50 was 15.5 ± 1.2 µM in assay [1] and 37.8 ± 2.1 µM in assay [2].
In the case of `Cc1ccc(-n2c(SCC(=O)NNC(=O)NCc3ccccc3)nc3ccccc3c2=O)cc1` [Compound 11, N-Benzyl-2-(2-((4-oxo-3-(p-tolyl)-3,4-dihydroquinazolin-2-yl)thio)acetyl)hydrazinecarboxamide], the IC50 in assay [1] came out at 54.1 ± 3 µM; in assay [2], 8.1 ± 0.6 µM; in assay [3] it was 0.156 ± 0.007 µM; in assay [6], 0.117 ± 0.005 µM.
`COc1ccc(-n2c(SCC(=O)NNC(=O)Nc3ccc(F)cc3)nc3ccccc3c2=O)cc1` [Compound 21, N-(4-Fluorophenyl)-2-(2-((3-(4-methoxyphenyl)-4-oxo-3,4-dihydroquinazolin-2-yl)thio)acetyl)hydrazinecarboxamide]: the IC50 in assay [1] came to 27.6 ± 1.9 µM; in assay [2], 11.5 ± 0.9 µM.
`O=C(CSc1nc2ccccc2c(=O)n1-c1ccc(Cl)cc1)NNC(=O)Nc1ccc(Cl)cc1` [Compound 14, N-(4-Chlorophenyl)-2-(2-((3-(4-chlorophenyl)-4-oxo-3,4-dihydroquinazolin-2-yl)thio)acetyl)hydrazinecarboxamide]: the IC50 in assay [1] came to 16.7 ± 1.4 µM; in assay [2], 29.8 ± 1.8 µM.
On to `Cc1ccc(-n2c(SCC(=O)NNC(=O)Nc3c(C)cccc3C)nc3ccccc3c2=O)cc1` [Compound 9, N-(2,6-Dimethylphenyl)-2-(2-((4-oxo-3-(p-tolyl)-3,4-dihydroquinazolin-2-yl)thio)acetyl)hydrazinecarboxamide], for which the IC50 in assay [1] was 62.2 ± 3.5 µM; in assay [2] it was 53.1 ± 3 µM.
For `O=C(CSc1nc2ccccc2c(=O)n1-c1ccc(Cl)cc1)NNC(=O)Nc1ccc(C(F)(F)F)cc1Cl` [Compound 18, N-(2-Chloro-4-(trifluoromethyl)phenyl)-2-(2-((3-(4-chlorophenyl)-4-oxo-3,4-dihydroquinazolin-2-yl)thio)acetyl)hydrazinecarboxamide], the IC50 in assay [1] was determined as 84.4 ± 4.2 µM; in assay [2], 34.6 ± 2 µM.
In the case of `O=C(CSc1nc2ccccc2c(=O)n1-c1ccc(Cl)cc1)NNC(=O)NCc1ccccc1` [Compound 19, N-Benzyl-2-(2-((3-(4-chlorophenyl)-4-oxo-3,4-dihydroquinazolin-2-yl)thio)acetyl)hydrazinecarboxamide], the IC50 in assay [1] is greater than 100 µM; in assay [2], 73.5 ± 4.2 µM.
For `O=C(CSc1nc2ccccc2c(=O)n1-c1ccc(Cl)cc1)NNC(=O)Nc1ccc(F)cc1` [Compound 13, 2-(2-((3-(4-Chlorophenyl)-4-oxo-3,4-dihydroquinazolin-2-yl)thio)acetyl)-N-(4-fluorophenyl)hydrazinecarboxamide], in that order: 47.5 ± 2.6 µM and 63.5 ± 3.7 µM.
As for `COc1ccc(-n2c(SCC(=O)NNC(=O)Nc3ccc(C(F)(F)F)cc3Cl)nc3ccccc3c2=O)cc1` [Compound 26, N-(2-Chloro-4-(trifluoromethyl)phenyl)-2-(2-((3-(4-methoxyphenyl)-4-oxo-3,4-dihydroquinazolin-2-yl)thio)acetyl)hydrazinecarboxamide], the IC50 in assay [1] is 30.2 ± 2.1 µM; in assay [2], 72.8 ± 4 µM.
The matching figures for `Cc1ccc(-n2c(SCC(=O)NNC(=O)Nc3ccc(F)cc3)nc3ccccc3c2=O)cc1` [Compound 5, N-(4-Fluorophenyl)-2-(2-((4-oxo-3-(p-tolyl)-3,4-dihydroquinazolin-2-yl)thio)acetyl)hydrazinecarboxamide]: greater than 100 µM and 58.9 ± 3.4 µM.
Consider `COc1ccc(-n2c(SCC(=O)NNC(=O)Nc3ccccc3)nc3ccccc3c2=O)cc1` [Compound 20, 2-(2-((3-(4-Methoxyphenyl)-4-oxo-3,4-dihydroquinazolin-2-yl)thio)acetyl)-N-phenylhydrazinecarboxamide], for which the IC50 is 42.9 ± 2.6 µM in assay [1]; 5.17 ± 0.4 µM in assay [2]; 0.474 ± 0.02 µM in assay [3]; 4.42 to 6.39 µM in assay [4]; 0.362 ± 0.014 µM in assay [6]. The “fold decrease in binding affinity (EGFR and VEGFR-2)” value in assay [7] was 9–10 fold.
Regarding `Cc1ccc(NC(=O)NNC(=O)CSc2nc3ccccc3c(=O)n2-c2ccc(Cl)cc2)cc1` [Compound 15, 2-(2-((3-(4-Chlorophenyl)-4-oxo-3,4-dihydroquinazolin-2-yl)thio)acetyl)-N-(p-tolyl)hydrazinecarboxamide], the IC50 in assay [1] turned out to be 43.2 ± 2.5 µM; in assay [2], 68.6 ± 3.9 µM.
`O=C(CSc1nc2ccccc2c(=O)n1-c1ccc(Cl)cc1)NNC(=O)Nc1ccccc1` [Compound 12, 2-(2-((3-(4-Chlorophenyl)-4-oxo-3,4-dihydroquinazolin-2-yl)thio)acetyl)-N-phenylhydrazinecarboxamide]: the results for the IC50 in assay [8], in assay [1] and in assay [2] were 12.9 ± 1 µM, 75.5 ± 4 µM and 19.5 ± 1.3 µM, respectively.
